A selection: hits, their analogues and other compounds. The true share with any hit is near 11%.
Htt clearance – clearance of mutant huntingtin inclusions, primary screen, imaging, HeLa Exon1htt(103Q)mCFP, confocal imaging | hit rate 0.42% among 47,000 | inhibition, % at 1.5 µM | aggregate imaging; zero = plate's median compound well;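 active = inhibition of aggregate fluorescence above about 70%, also judged a hit by eye on the cell image, limit read from the data, passing the limit was not always enough; inconclusive = no rule stated for this call; inactive = not judged a hit on image review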;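 also: cells exposed to compound for three days before fixation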
RORA act – activators of orphan receptor RORA, primary screen, cell-based, luminescence; Nuclear receptor ROR-alpha (Homo sapiens), P35398; CHO-K1 Gal4-RORA LBD luciferase reporter; percent increase over mock-subtracted basal signal; hit rate 1.5% among 65,000; AID 560, 2006; activation, % at 10 µM;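 active = activation above the mean of all tested compounds plus 3 SD, cut at about 49% in these data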;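 also: 0% = DMSO-treated RORA cells and 100% = added signal equal to DMSO minus mock-transfected cells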
Target sequence (P35398 whole entry, looked up, the tested form may be a part): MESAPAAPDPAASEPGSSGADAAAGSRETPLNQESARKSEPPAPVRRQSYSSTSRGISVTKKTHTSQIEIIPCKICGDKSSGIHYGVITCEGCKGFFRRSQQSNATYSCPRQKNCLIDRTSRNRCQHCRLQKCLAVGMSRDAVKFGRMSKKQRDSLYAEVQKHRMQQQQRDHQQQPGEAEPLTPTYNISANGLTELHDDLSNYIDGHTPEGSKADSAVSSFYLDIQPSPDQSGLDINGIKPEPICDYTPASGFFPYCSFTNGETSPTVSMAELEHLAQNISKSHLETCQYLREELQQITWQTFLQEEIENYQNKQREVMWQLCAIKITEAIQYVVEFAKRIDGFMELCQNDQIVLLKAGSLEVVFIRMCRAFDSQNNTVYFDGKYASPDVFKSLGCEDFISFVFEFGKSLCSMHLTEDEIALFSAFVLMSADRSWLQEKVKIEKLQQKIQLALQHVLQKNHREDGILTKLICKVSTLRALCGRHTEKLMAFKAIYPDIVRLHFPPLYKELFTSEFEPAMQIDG
SF-1 act – activators of human SF-1, primary screen, cell-based, CHO-K1, Gal4-SF-1 LBD, luciferase luminescence. Steroidogenic factor 1 (Homo sapiens), Q13285. CHO-K1 Gal4-SF-1 LBD luciferase reporter; % increase over DMSO SF-1-specific signal. activation, % at 10 µM. hit rate 1.9% among 65,000. AID 522, 2006;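 active = activation above the mean activation of all tested compounds plus 3 SD, cut at about 50% in these data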
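Assay system: CHO-K1 cells co-transfected with Gal4 DBD–human SF-1 LBD, 5xGal4 luciferase reporter; doses: 10 µM only; incubation: 20 h compound exposure at 37 °C after 1 h cell settling; signal: luciferase light emission; evaluation: percent activation versus DMSO; repeats: one test per compound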
D1 allo mod – D1 CRE-luciferase signal change, two-sided – cell-based, HEK293 D1, dopamine EC30, D1 allosteric modulator project, primary screen; D(1A) dopamine receptor (Homo sapiens), P21728; dopamine EC30 potentiation; actives deviate in either direction; B-score at 10 µM; hit rate 5.9% among 58,000; AID 641, 2007;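 active = luminescence count or its row- and column-corrected plate score outside the 99.7% band of the plate's sample wells, on either side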
M1 antag – antagonists of rat M1 muscarinic receptor | CHO-M1 cells, Fluo-4 calcium, ACh EC80 antagonist mode; stronger effect = lower value | B-score at 10 µM | hit rate 3.4% among 64,000;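 active = calcium fluorescence response, raw or row-and-column corrected B-score, differing from the plate sample mean either way at a set confidence level, mostly lower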
M1 ag – M1 muscarinic receptor agonists, primary screen, CHO-M1 cells, Fluo-4 calcium, agonist mode; Muscarinic acetylcholine receptor M1; Fluo-4 calcium fluorescence; stronger effect = higher value; B-score at 10 µM; hit rate 3% among 64,000; AID 626, 2007;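 active = fluorescence rise, raw or as B-score row- and column-corrected plate score, outside the 99.7% band of its plate's samples, either direction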
M1 agonist conf – rat M1 muscarinic receptor agonists, confirmation, CHO-M1 cells, Fluo-4 calcium, duplicate retest | AID 1488, 2009 | fluorescence change (max-min) at 10 µM | shares compounds with M1 ag | hit rate 19% among 1,700 | Fluo-4 calcium fluorescence, agonist mode; actives lie on both sides;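 active = fluorescence change differs from the solvent-only DMSO control mean at a set confidence level in both duplicate runs; inconclusive = differs from solvent-only control mean in just one of two runs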;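 also: an EC20 dose of acetylcholine follows compound addition during the same imaging run; raw fluorescence intensity difference in instrument units with no normalization to controls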
M4 ag counter – agonist activity at rat M4 receptor, confirmation, counter-screen for M1 allosteric modulator project, cell-based, agonist mode | shares compounds with M1 ag | fluorescence change (max-min) at 10 µM | AID 1741, 2009 | hit rate 9% among 1,700 | CHO M4/Gqi5 cells, Fluo-4 calcium fluorescence; actives lie on both sides;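 active = fluorescence change differing from the plate's solvent-only control wells at 99.7% confidence in both duplicates, whether higher or lower; inconclusive = differs from solvent controls in only one of two duplicates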
* = called active by the depositor.

CC(C)N1CC=C2C(C#N)=C(N)C(C#N)(C#N)C(c3ccccc3)C2C1 (centres undefined) was read as RORA act -17, SF-1 act -14, M1 antag -0.3, M1 ag 225*, M1 agonist conf 427* and M4 ag counter 400*.
Screening CCCCOc1ccc(OCCCC)c2c1NC1(N2)C(=O)N(C(C)=O)c2ccccc21 returned RORA act 12, SF-1 act -9, D1 allo mod -0.84, M1 antag -0.37 and M1 ag 0.068.
`N#CC(C(=O)NCc1ccccc1)c1nc2ccccc2nc1N1CCCC1` (centres undefined) gave RORA act -10, SF-1 act 4, D1 allo mod 2.1, M1 antag -17*, M1 ag 177*, M1 agonist conf 1394* and M4 ag counter 794*.
For COc1ccc(OC)c(NC(=O)CSc2nnc(Cn3nnc4ccccc43)n2C)c1 the results were Htt clearance -31.
Screening CCOC(=O)N1CCN(CC(O)COc2ccccc2C(C)C)CC1 (centres undefined) returned Htt clearance 16, RORA act 7, SF-1 act -2, D1 allo mod -1.8, M1 antag -1, M1 ag 13*, M1 agonist conf 65* and M4 ag counter -6.6.
Screening O=C(NCc1ccc(F)cc1)C1CCC(=O)N1C1CCCCC1 (centres undefined) returned RORA act -6, SF-1 act -8, D1 allo mod -0.64, M1 antag -0.1 and M1 ag 0.051.
Screening CCN(CC)c1nc2ccccc2nc1C(C#N)C(=O)NCCc1ccccc1 (centres undefined) returned RORA act -11, SF-1 act -14, D1 allo mod 0.019, M1 antag -1, M1 ag 219*, M1 agonist conf 2068* and M4 ag counter 1724*.
`COc1ccc(-c2nc(SCC(=O)NCc3ccco3)c(-c3ccccc3)[nH]2)cc1OC` gave RORA act 0, SF-1 act 2, D1 allo mod -2.2, M1 antag 0.56, M1 ag 5.8*, M1 agonist conf -11 and M4 ag counter -4.2.
`CCN(CC(=O)NC(=O)NCc1ccco1)Cc1nc2ccccc2c(=O)[nH]1` gave Htt clearance -8, RORA act -20, SF-1 act -10, D1 allo mod 0.3, M1 antag 0.067 and M1 ag 0.013.
Screening CCn1c(SCC(=O)NC(=O)Nc2ccc3c(c2)OCCO3)nnc1-c1cccs1 returned Htt clearance 14, RORA act -16, SF-1 act 10, D1 allo mod 1.1, M1 antag -0.092 and M1 ag 0.27.
For CCOC(=O)c1c(N)n(CCOC(=O)c2cccs2)c2nc3ccccc3nc12 the results were Htt clearance -21, RORA act 4, SF-1 act -7, D1 allo mod 0.78, M1 antag -1, M1 ag 9.8*, M1 agonist conf -2.5 and M4 ag counter -37.
COC(=O)c1c(=O)n(O)c2ccc(OC)cc2[n+]1[O-] was read as RORA act -3, SF-1 act -2, D1 allo mod -0.018, M1 antag -0.65, M1 ag 19*, M1 agonist conf 117* and M4 ag counter 96*.
Screening Cc1cc(C)n(CCCNCC(O)c2ccccc2)n1 (centres undefined) returned RORA act -23, SF-1 act 1, D1 allo mod -0.09, M1 antag 0.82 and M1 ag 0.064.

Bioassay records deposited in PubChem by several laboratories.
